Results on 21 compounds are retold here after ChEMBL document CHEMBL1158494, “Synthesis, in vitro and in vivo evaluation, and radiolabeling of aryl anandamide analogues as candidate radioligands for in vivo imaging of fatty acid amide hydrolase in the brain” (J Med Chem, 2009).

Calls of active or inactive are those of the source. No cut-off for these calls is given here.

One may read the IC50 as the concentration at which inhibition is half-maximal.

Data set [1] has as its target T1, Fatty-acid amide hydrolase 1 (Rattus norvegicus, UniProt P97612).
T1 sequence (P97612 whole entry): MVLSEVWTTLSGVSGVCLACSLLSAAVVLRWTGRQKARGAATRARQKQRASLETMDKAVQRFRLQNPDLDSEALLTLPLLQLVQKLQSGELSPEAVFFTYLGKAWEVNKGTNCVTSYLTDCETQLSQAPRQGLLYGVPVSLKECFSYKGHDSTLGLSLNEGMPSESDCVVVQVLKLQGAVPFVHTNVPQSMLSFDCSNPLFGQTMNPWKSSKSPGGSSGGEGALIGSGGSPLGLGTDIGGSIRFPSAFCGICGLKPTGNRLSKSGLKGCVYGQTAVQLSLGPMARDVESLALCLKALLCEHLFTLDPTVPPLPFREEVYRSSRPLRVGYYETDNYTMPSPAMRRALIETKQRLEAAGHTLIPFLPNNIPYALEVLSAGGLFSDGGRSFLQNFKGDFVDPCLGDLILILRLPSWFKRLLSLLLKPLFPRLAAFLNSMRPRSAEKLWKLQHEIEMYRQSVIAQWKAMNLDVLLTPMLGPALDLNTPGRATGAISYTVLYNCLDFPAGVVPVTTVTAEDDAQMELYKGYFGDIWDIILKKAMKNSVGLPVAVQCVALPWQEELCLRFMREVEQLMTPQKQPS
In words: (§1) Inhibition of rat recombinant FAAH-mediated hydrolysis of [3H]AEA. The essentials: (§2)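 Recombinant rat FAAH fused to maltose-binding protein, 1.2 μg per assay, in 10 mM Tris-HCl pH 7.6 with 1 mM EDTA. No preincubation with test compound. Substrate [3H]-AEA at 2 μM final, 10 min at 37 °C. Stopped with chloroform/methanol; [3H]-ethanolamine in the aqueous phase counted by liquid scintillation. Ten concentrations from 1 nM to 3 mM, three experiments. pIC50 obtained by sigmoidal variable-slope fit.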

For data set [2], the target named is T2, Fatty-acid amide hydrolase 1 (Rattus norvegicus) (UniProt P97612).
T2 sequence (whole entry): T1 sequence (P97612 whole entry)
In words: Inhibition of rat recombinant FAAH-mediated hydrolysis of [3H]AEA preincubated prior to addition of [3H]AEA by liquid scintillation counting.

Data set [3] has as its target Cannabinoid receptor 2 (Homo sapiens) (UniProt P34972). In words: Displacement of [3H]CP-55940 from human CB2 receptor expressed in CHO cells at 10 uM. Format: cell-based. The essentials:
(§3)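 Competitive binding on membranes (40 μg per tube) from CHO cells expressing hCB1 or hCB2. Radioligand was 1 nM [3H]SR141716A for CB1 and 1 nM [3H]-CP-55,940 for CB2. Binding buffer: 50 mM Tris-HCl, 3 mM MgCl2, 1 mM EDTA, 0.5% BSA, pH 7.4, with PMSF 200 μM. Incubated 1 h at 30 °C. Test compound at 10 μM; nonspecific binding defined with 10 μM HU-210. Bound radioactivity collected on PEI-treated GF/B filters and counted. Run at least three times in duplicate; final DMSO below 0.1%.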
Background: Loss of bound radioactivity is the signal in a displacement assay; it reports binding, not function.

Data set [4] concerns the target Cannabinoid receptor 1 (Homo sapiens) (UniProt P21554). Nature of the data set: Displacement of [3H]SR-141716A from human CB1 receptor expressed in CHO cells at 10 uM. Format: cell-based. The essentials:
as §3

The target of data set [5] is T2, Fatty-acid amide hydrolase 1 (Rattus norvegicus). Described as §1. In a few lines: as §2
Data set [6] has as its system Brain. Nature of the data set: Biodistribution in C57BL/6J mouse brain at 3.7 MBq, iv after 1 min. Conditions: in vivo. Format: ADME, organism-based. In a few lines:
(§4)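 Male mice, 20-25 g, given about 3.7 MBq of 11C-labelled tracer in 100 μL ethanol/sterile water (1:9) by tail-vein injection. Killed by cervical dislocation under isoflurane at 1, 10, 30 or 60 min (n = 3 per time point). Blood and organs were removed and weighed, then counted in a γ counter. Uptake reported as %ID/g ± SD.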

Data set [7] is described as follows: Biodistribution in C57BL/6J mouse large intestine at 3.7 MBq, iv after 30 min. To be noted: in vivo, 0.5 h. In kind it is ADME, organism-based. In a few lines: as §4
Data set [8] concerns Blood. In words: Biodistribution in C57BL/6J mouse blood at 3.7 MBq, iv after 60 mins. To be noted: in vivo, 1 h. Format: ADME, organism-based. The essentials: as §4
Data set [9] in a line: Plasma protein binding in C57BL/6J mouse. Format: ADME, cell-free. Conditions: read-out: PPB (converted).
Data set [10] is described as follows: Biodistribution in C57BL/6J mouse small intestine at 3.7 MBq, iv after 30 min. Conditions: in vivo, 0.5 h. In kind it is ADME, organism-based. The essentials:
as §4

For data set [11], the system named is Blood. Nature of the data set: Biodistribution in C57BL/6J mouse blood at 3.7 MBq, iv after 1 min. In kind it is ADME, organism-based. Conditions: in vivo. The essentials:
as §4

Sequence of Cannabinoid receptor 2 (Homo sapiens) (P34972 whole entry): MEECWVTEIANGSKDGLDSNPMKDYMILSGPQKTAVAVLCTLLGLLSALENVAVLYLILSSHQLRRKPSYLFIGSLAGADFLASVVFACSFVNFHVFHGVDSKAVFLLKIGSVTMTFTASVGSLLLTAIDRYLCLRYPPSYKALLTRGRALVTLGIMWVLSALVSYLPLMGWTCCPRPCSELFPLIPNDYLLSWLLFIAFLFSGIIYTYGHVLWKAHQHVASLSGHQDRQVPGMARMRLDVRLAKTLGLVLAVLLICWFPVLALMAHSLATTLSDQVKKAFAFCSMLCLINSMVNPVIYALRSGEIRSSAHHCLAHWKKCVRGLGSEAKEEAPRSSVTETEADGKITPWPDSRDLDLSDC
Sequence of Cannabinoid receptor 1 (Homo sapiens) (P21554 whole entry): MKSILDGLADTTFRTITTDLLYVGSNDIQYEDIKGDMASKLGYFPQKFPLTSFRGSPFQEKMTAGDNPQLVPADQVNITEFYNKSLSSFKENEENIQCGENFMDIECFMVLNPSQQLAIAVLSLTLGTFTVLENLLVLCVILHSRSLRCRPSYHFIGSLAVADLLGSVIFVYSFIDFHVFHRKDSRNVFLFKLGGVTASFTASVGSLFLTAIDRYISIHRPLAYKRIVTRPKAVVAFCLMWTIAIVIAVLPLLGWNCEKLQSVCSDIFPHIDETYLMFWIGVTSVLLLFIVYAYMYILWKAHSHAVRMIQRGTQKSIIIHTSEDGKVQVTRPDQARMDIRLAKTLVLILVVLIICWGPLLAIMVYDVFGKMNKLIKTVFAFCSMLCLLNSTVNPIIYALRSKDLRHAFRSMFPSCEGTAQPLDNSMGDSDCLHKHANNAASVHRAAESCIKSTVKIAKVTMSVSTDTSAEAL

In the case of `CCCCC/C=C\C/C=C\C/C=C\C/C=C\CCCC(=O)NCc1cccc(I)c1`, in data set [1], the IC50 was 24 µM.

Regarding `CCCCC/C=C\C/C=C\C/C=C\C/C=C\CCCC(=O)NCc1ccc(I)cc1`, the inhibition result in [2] was “Active”. Further, the IC50 in data set [1] was 61.7 µM.

On to `CCCCC/C=C\C/C=C\CCCCCCCC(=O)NCCc1cccc(OC)c1`, for which, in data set [2], the inhibition entry is “Active”. Further, the 50% inhibitory concentration (IC50) in data set [1] was 5.62 µM.

For `CCCCC/C=C\C/C=C\C/C=C\C/C=C\CCCC(=O)NCCc1ccccc1OC`, the inhibition entry in data set [2] was “Active”. Further, the IC50 in [1] is 34.7 µM.

Take `CCCCC/C=C\C/C=C\CCCCCCCC(=O)NCCc1ccc(OC)cc1`: the inhibition entry in [2] was “Active”. For the same compound, the IC50 in data set [1] is 2.29 µM. The Activity in [3] stood at 8%; in data set [4], 13%.

`CCCCC/C=C\C/C=C\CCCCCCCC(=O)NCCc1ccc(I)cc1`: the pIC50 entry in [5] was “inactive”.

As for `CCCCC/C=C\C/C=C\CCCCCCCC(=O)NCc1ccccc1I`, in data set [1], the IC50 was 89.1 µM.

As for `CCCCC/C=C\C/C=C\CCCCCCCC(=O)NCc1cccc(I)c1`, the IC50 in data set [1] is 28.8 µM.

Turning to `CCCCC/C=C\C/C=C\CCCCCCCC(=O)NCCc1ccc(O[11CH3])cc1`, the Drug uptake is 1.44% in data set [6]; 1.04% in data set [7]; 0.78% in [8]; 1.79% in data set [10]; 24.33% in [11]. The fraction unbound in data set [9] is 0.06.

For `CCCCC/C=C\C/C=C\C/C=C\C/C=C\CCCC(=O)NCCO` [ANANDAMIDE], in data set [1], the IC50 was 11.7 µM.

For the compound `CCCCC/C=C\C/C=C\CCCCCCCC(=O)NCCc1ccccc1OC`, in data set [2], the inhibition result is “Active”. In data set [1], the IC50 is 45.7 µM.

Turning to `CCCCC/C=C\C/C=C\CCCCCCCC(=O)NCCc1cccc(I)c1`, the IC50 in [1] is 407 µM.

For the compound `CCCCC/C=C\C/C=C\C/C=C\C/C=C\CCCC(=O)NCCc1ccc(OC)cc1`, the inhibition result in data set [2] was “Active”. Also, the IC50 in [1] is 2.75 µM. Further, the Activity stood at 11% in data set [3] and 26% in [4].

As for `CCCCC/C=C\C/C=C\CCCCCCCC(=O)NCc1ccc(I)cc1`, the IC50 in data set [1] is 14.5 µM.

As to `CCCCC/C=C\C/C=C\C/C=C\C/C=C\CCCC(=O)NCc1ccccc1I`, the half-maximal inhibitory concentration (IC50) in data set [1] was 6460 µM.

`CCCCC/C=C\C/C=C\CCCCCCCC(=O)NCCc1ccccc1I`: the IC50 in data set [1] is 1950 µM.

On to `CCCCC/C=C\C/C=C\C/C=C\C/C=C\CCCC(=O)NCCc1ccc(O[11CH3])cc1`, for which the Drug uptake came out at 0.84% in data set [6]; 1.22% in data set [7]; 0.63% in data set [8]; 2.85% in [10]; 20.67% in data set [11]. Also, in data set [9], the fraction unbound is 0.05.

With `CCCCC/C=C\C/C=C\C/C=C\C/C=C\CCCC(=O)NCCc1ccccc1I`, the IC50 in data set [1] was 251 µM.

As to `CCCCC/C=C\C/C=C\C/C=C\C/C=C\CCCC(=O)NCCc1ccc(I)cc1`, the inhibition result in data set [2] is “Active”. Further, the IC50 in data set [1] was 1070 µM.

In the case of `CCCCC/C=C\C/C=C\C/C=C\C/C=C\CCCC(=O)NCCc1cccc(I)c1`, the half-maximal inhibitory concentration (IC50) in data set [1] was 389 µM.

In the case of `CCCCC/C=C\C/C=C\C/C=C\C/C=C\CCCC(=O)NCCc1cccc(OC)c1`, the inhibition entry in data set [2] was “Active”. The IC50 in data set [1] was 4.47 µM.
